Sampled rows, rich in hits. Any-hit rate of the full collection: about 2.3%.
ADAM10 inh = inhibits human ADAM10; O14672; recombinant ADAM10, EDANS/DABCYL FRET peptide cleavage, 3 h; inhibition, % at 7 µM; 0.62% of 370,000 active; AID 720582;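 active = inhibition above a per-campaign cutoff equal to the mean of compounds falling between control-based bounds plus 3 SD, cut at about 20% in these data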;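 note: 0% = DMSO wells while the 100% control is not disclosed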
PLC-gamma1 inh = PLC-gamma1 (human) inhibition, primary screen; 0.84% of 370,000 active; purified PLC-gamma1, fluorogenic substrate, fluorescence; AID 720700; inhibition, % at 12.2 µM; P19174; in the data active = inhibition above about 9.5%
ADAM17 inh = inhibitors of human ADAM17; 0.83% of 370,000 active; inhibition, % at 6.95 µM; P78536; recombinant ADAM17, EDANS/DABCYL FRET peptide cleavage;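 active = inhibition above the mean of compounds lying between control limits plus 3 SD, set per campaign, cut at about 8.5% in these data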;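 note: 0% = DMSO-only wells as the low control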
Target sequence (P78536 215-824 limits assumed): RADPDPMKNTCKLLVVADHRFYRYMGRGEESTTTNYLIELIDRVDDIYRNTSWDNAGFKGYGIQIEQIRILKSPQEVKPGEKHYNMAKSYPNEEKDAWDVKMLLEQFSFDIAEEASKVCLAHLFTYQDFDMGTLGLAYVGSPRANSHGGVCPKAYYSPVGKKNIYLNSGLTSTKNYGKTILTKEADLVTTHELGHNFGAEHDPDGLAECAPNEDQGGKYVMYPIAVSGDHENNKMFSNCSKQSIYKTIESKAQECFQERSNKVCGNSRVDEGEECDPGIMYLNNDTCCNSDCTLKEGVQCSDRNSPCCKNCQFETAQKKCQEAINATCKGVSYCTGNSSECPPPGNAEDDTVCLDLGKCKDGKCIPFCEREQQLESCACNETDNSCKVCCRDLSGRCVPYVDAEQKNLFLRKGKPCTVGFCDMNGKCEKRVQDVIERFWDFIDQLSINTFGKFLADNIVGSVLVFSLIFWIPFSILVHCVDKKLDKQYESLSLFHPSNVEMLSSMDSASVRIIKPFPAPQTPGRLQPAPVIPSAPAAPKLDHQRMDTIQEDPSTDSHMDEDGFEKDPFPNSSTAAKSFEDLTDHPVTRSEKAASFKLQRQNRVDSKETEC
Tn6 DDE FP = DD(E)-Tn6 binding inhibition, primary FP screen | P02675 | Fibrin DD(E) TRITC-Tn6 fluorescence polarization displacement | inhibition, % at 8.3 µM | 0.21% of 370,000 active | AID 720509;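 active = inhibition above a per-campaign cutoff: mean of compounds within control limits plus 3 SD, cut at about 15% in these data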;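 note: 0% = median of all compound wells on the plate and 100% = blocking peptide control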
DDE Tn7 FP inh = disrupts Tn7 cyclic peptide binding to fibrin D-Dimer-E complex; AID 720508; P02675; inhibition, % at 8.3 µM; 0.13% of 370,000 active; FP displacement of FITC-Tn7 peptide from fibrin DD(E); 0% = median of compound wells per plate;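 active = inhibition above the mean of compounds falling within the control limits plus 3 SD of them, cut at about 14% in these data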;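 note: 0% = plate median of compound wells and 100% = 10 µM Aha-Tn7 peptide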
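Assay system: Human clot-derived fibrin DD(E) complex | Buffer or medium: Tris/NaCl/CaCl2 buffer, pH 7.8 | Repeats: One replicate per compound | Benchmarks: Aha-Tn7 high control | Measure: % inhibition scaled between sample-field median and high-control FP | Schedule: 10 min plus 3 h, room temperature | Signal: Fluorescence polarization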
PLCb3 inh = PLC-beta3 (human) inhibition, primary screen; Q01970; Purified PLC-beta3, fluorogenic substrate, fluorescence; inhibition, % at 12.2 µM; 0.18% of 370,000 active; AID 720704; in the data active = inhibition above about 11%;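 note: 0% = median of compound wells on plate and 100% = full blocker control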
ADAM10 confirm = confirmation of inhibitors of human ADAM10; shares compounds with ADAM10 inh; ADAM10 QFRET peptide cleavage, EDANS fluorescence; 1% of 2,100 active; inhibition, % at 6.95 µM;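 active = inhibition above about 20% chosen separately for each screening run, limit read from the data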;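 note: 0% = DMSO wells and 100% = marimastat wells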
ADAM17 ctr = inhibits human ADAM17 in ADAM10 exosite counter-screen; inhibition, % at 6.95 µM; shares compounds with ADAM10 inh; 0.5% of 2,100 active; ADAM17 QFRET peptide cleavage, EDANS fluorescence; AID 743214;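 active = mean triplicate inhibition above the solvent-only control wells' mean plus 3 SD, cut at about 12% in these data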;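 note: 0% = DMSO wells and 100% = marimastat wells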
ADAM10 ctr = inhibits human ADAM10 in ADAM17 exosite counter-screen; shares compounds with ADAM17 inh; recombinant ADAM10, EDANS/DABCYL FRET peptide cleavage, 3 h; inhibition, % at 6.95 µM; 47% of 2,900 active; AID 743256;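 active = mean inhibition over the triplicate runs exceeds the activity threshold set in the earlier primary screen, cut at about 20% in these data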;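 note: 0% = DMSO wells and 100% = marimastat wells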
ADAM17 confirm = confirmation of inhibitors of human ADAM17. shares compounds with ADAM17 inh. recombinant ADAM17, EDANS/DABCYL QFRET peptide cleavage. inhibition, % at 6.95 µM. 65% of 2,900 active;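 active = mean inhibition across replicates above the hit cutoff set in the primary screen, cut at about 8.5% in these data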;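 note: 0% = DMSO wells and 100% = marimastat wells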
* = called active by the depositor; x = not tested or not shown.

SMILES | ADAM10 inh | PLC-gamma1 inh | ADAM17 inh | Tn6 DDE FP | DDE Tn7 FP inh | PLCb3 inh | ADAM10 confirm | ADAM17 ctr | ADAM10 ctr | ADAM17 confirm
O=C(NCCCN1CCN(c2ccc(F)cc2)CC1)NCc1ccccc1 | 3.1 | 2.6 | 3.6 | -7.0 | -6.2 | 3.2 | x | x | x | x
COc1cc(NC(=O)c2ccno2)cc(C(=O)Nc2cccc(C(F)(F)F)c2)c1 | 28.1* | 3.4 | 11.5* | -3.5 | 4.8 | 3.7 | 0.0 | -0.2 | 24.9* | 13.1*
N/C(=N\S(=O)(=O)c1cc(C(F)(F)F)cc(C(F)(F)F)c1)c1ccc(Cl)cc1 | 22.6* | -0.3 | 9.7* | 6.0 | -2.7 | -6.3 | 2.4 | 0.5 | 44.8* | 18.8*
CC(C(=O)Nc1ccccc1Br)c1ccc([N+](=O)[O-])cc1 (centres undefined) | 6.9 | 0.2 | 1.9 | 8.6 | 1.5 | 2.5 | x | x | x | x
COc1ccc(CN(CCN2CCOCC2)C(=O)c2cc(F)ccc2F)cc1OC | -1.8 | 2.3 | 2.2 | -0.9 | -1.8 | 3.1 | x | x | x | x
CC(C)(C)OC(=O)[C@H](Cc1ccccc1)NC(=O)c1nc[nH]c1C(=O)NCc1ccccc1 | 24.6* | 0.8 | 11.5* | 2.7 | -4.8 | 4.9 | 7.9 | 2.1 | 31.0* | 16.7*
N#Cc1ccc(Cn2ccc3ccc(-c4ccc5ccn(C(=O)C6CCCCC6)c5c4)cc32)cc1 | -27.0 | -103.2 | -10.2 | 0.9 | 5.3 | -142.9 | x | x | x | x
C[C@H](CO)N1C[C@H](C)[C@@H](CN(C)S(=O)(=O)c2ccccc2)Oc2ccc(NC(=O)Nc3ccc(C(F)(F)F)cc3)cc2C1=O | 33.3* | 1.6 | 8.8* | -15.9 | -1.2 | 1.1 | 8.5 | 2.0 | 40.2* | 24.1*
COc1ccccc1N(Cc1ccccc1)S(=O)(=O)c1cccc(C(=O)Nc2cccc(C)n2)c1 | 22.7* | -1.9 | 10.0* | 6.6 | -1.1 | -1.5 | 9.9 | 2.6 | 9.7 | 9.6*
CCn1cc(S(=O)(=O)CC(=O)Nc2cccc(C)c2)c2ccccc21 | 4.9 | 5.3 | 1.3 | 4.6 | -3.2 | 5.7 | x | x | x | x
COCC(=O)N1[C@H](CO)[C@@H](c2ccc(-c3cccnc3)cc2)[C@H]1CN(C)S(=O)(=O)c1ccccc1[N+](=O)[O-] | -3.0 | -5.0 | -0.8 | -4.0 | -1.5 | -4.0 | x | x | x | x
C[C@@H](OC(=O)c1[nH]cnc1C(=O)NCc1ccc(CNC(=O)OC(C)(C)C)cc1)c1ccccc1 | 39.9* | 4.9 | 25.3* | -1.8 | 0.8 | 7.9 | 0.5 | 0.6 | 22.2* | 11.5*
CCOc1ccc(/C=C2/C(=O)N(c3ccc(OC)cc3)C(=S)N2CC(=O)OC)cc1OCC | 7.5 | -3.8 | 3.5 | 6.3 | 3.1 | -3.5 | x | x | x | x
CC1(C(=O)Nc2cccc(C(F)(F)F)c2)Cc2c(-c3cccc(C(F)(F)F)c3)ccnc2O1 (centres undefined) | -5.7 | -2.9 | -1.9 | -5.6 | 12.3 | 1.4 | x | x | x | x
Cc1ccc(S(=O)(=O)N(C)C)cc1NC(=S)NNC(=O)C1CC1 | 20.0* | 0.5 | -2.4 | -5.5 | -5.2 | 3.1 | 0.3 | -0.2 | x | x
O=c1c(Cl)c(Cl)cnn1Cc1ccccc1Cl | -0.3 | 3.0 | 1.4 | -8.7 | -1.5 | 0.6 | x | x | x | x
C#CCN(C[C@@H]1[C@@H](OC(=O)NCc2ccc(OC)c(OC)c2)[C@@H](OC(=O)NCc2ccc(OC)c(OC)c2)CN(C(=O)OC(C)C)N1C(=O)OC(C)C)S(=O)(=O)c1ccc(C)cc1 | 26.9* | -2.3 | 11.2* | 1.2 | 10.4 | 0.2 | 3.6 | 1.0 | 43.2* | 22.1*
Cc1ccc(C(=O)NCCSc2ccc(Cl)cc2)cc1S(=O)(=O)Nc1ccccc1 | 25.2* | 3.5 | 11.0* | -1.4 | -5.0 | 4.9 | 7.5 | 2.5 | 27.0* | 15.7*
O=C1c2ccc(Oc3ccc([N+](=O)[O-])cc3)cc2C(=O)N1CCO | 7.0 | 3.1 | -2.6 | 9.7 | 1.0 | 1.6 | x | x | x | x
CCOC(=O)c1c(CSc2ccccc2)oc2ccc(O)cc12 | 28.9* | 1.0 | 11.3* | 0.9 | 1.3 | 2.0 | 6.5 | 2.4 | 42.3* | 15.9*
C[C@@H]1CCCCO[C@@H](CN(C)C(=O)Nc2ccc3c(c2)OCO3)[C@@H](C)CN([C@H](C)CO)C(=O)c2cc(NC(=O)Nc3ccc(C(F)(F)F)cc3)ccc2O1 | 21.3* | 0.1 | 9.8* | -5.1 | 5.5 | -1.2 | 11.1 | 2.5 | 41.9* | 21.6*
O=C(c1cc(COc2cccc(C(F)(F)F)c2)on1)N1CCC(c2ccccc2)CC1 | 26.4* | 3.9 | 12.1* | -9.8 | -2.1 | -4.9 | 5.0 | 1.8 | 34.7* | 20.4*
CC1CC(=O)C2=C(C1)Nc1ccccc1SC2c1ccc(F)cc1 (centres undefined) | 20.7* | -13.4 | 2.5 | -1.5 | 2.8 | -21.8 | 4.0 | 1.3 | x | x
Cc1cc(NC(=O)c2ccccc2F)n(-c2nc3ccccc3[nH]2)n1 | -0.8 | -3.2 | -2.6 | -10.0 | -8.7 | -1.6 | x | x | x | x
COc1ccc(/C=N/N2CCN(c3ccccc3OC)CC2)cc1OC | -9.3 | -0.6 | -1.8 | -4.0 | -4.0 | -1.5 | x | x | x | x
SMILES | ADAM10 inh | PLC-gamma1 inh | ADAM17 inh | Tn6 DDE FP | DDE Tn7 FP inh | PLCb3 inh | ADAM10 confirm | ADAM17 ctr | ADAM10 ctr | ADAM17 confirm
Oc1ccccc1C1SC(c2ccccc2O)SC(c2ccccc2O)S1 (centres undefined) | 34.8* | 6.4 | 10.8* | -7.3 | 0.8 | 0.5 | 8.3 | 3.1 | 42.2* | 23.1*
CCOc1ccc(S(=O)(=O)n2c(C)nc3ccccc32)cc1 | 7.9 | 8.3 | 3.3 | 1.5 | -2.4 | 6.5 | x | x | x | x
C=CCc1cccc(CNc2nc3ccccc3n2CCC)c1O | 34.7* | 8.2 | 14.0* | -8.6 | -5.0 | 1.5 | 6.4 | 1.5 | 41.5* | 23.4*
COc1ccc(NC(=O)C2(C)Cc3c(-c4cccc(C(F)(F)F)c4)ccnc3O2)cn1 (centres undefined) | 25.8* | 2.8 | 12.1* | -3.6 | -7.0 | 7.4 | 0.9 | 0.2 | 16.3 | 11.8*
CNC(=O)C[C@@H]1CC[C@@H]2[C@H](COc3ccc(NC(=O)c4cccc(F)c4)cc3C(=O)N2C)O1 | -0.7 | -1.8 | -4.4 | 1.4 | 7.8 | 3.2 | x | x | x | x
Cn1cccc1C(=O)N1CCN(S(=O)(=O)c2ccc(F)cc2)CC1 | 0.4 | 1.9 | -2.2 | 2.1 | -7.5 | 3.5 | x | x | x | x

Screening results (PubChem BioAssay)
